This is an account of results in ChEMBL document CHEMBL5226322, “Harnessing the Role of HDAC6 in Idiopathic Pulmonary Fibrosis: Design, Synthesis, Structural Analysis, and Biological Evaluation of Potent Inhibitors” (J Med Chem, 2021).

The species named for one data set is Homo sapiens. The data set can be described thus: Inhibition of broncho-sphere formation in IPF patient derived human lung organoid assessed as inhibition of 3D organoid formation at 0.1 to 50 nM incubated for 14 days by Bright-field microscopy analysis. The format is functional. Conditions: dose 0.1-50 nM, time 14.0 day. The essentials: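 Airway basal cells from bronchial brushings of IPF patients, 10⁴ cells in Matrigel on transwell inserts with 1:1 BEGM/DMEM. Treated 14 days (1–50 nM per methods; 0.1–50 nM per legend), medium changed every 7 days.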

Data set [1] is described as follows: Metabolic stability in human liver microsome assessed as compound remaining at 5 uM in presence of NADPH by HPLC analysis. The format is ADME. The settings on record: liver microsomes, read-out: Stability. The essentials:
(§1)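 Compound at 5 μM, added in MeCN, incubated at 37 °C in 100 mM phosphate buffer pH 7.4 with 0.5 mg/mL human liver microsomal protein. Reaction started with an NADPH-generating system (2 mM NADPH, glucose-6-phosphate, G6P dehydrogenase, MgCl2). Stopped with MeCN at time points over 0–60 min. Remaining compound measured by RP-18 HPLC-UV at 254 nm, in triplicate. First-order depletion constant k; CLint = k × incubation volume / microsomal protein.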
On the technique in general: Liver microsomes are a subcellular fraction often used to study metabolism.

The target of data set [2] is T1, Protein deacetylase HDAC6 (Homo sapiens, UniProt Q9UBN7).
T1 sequence (Q9UBN7 whole entry): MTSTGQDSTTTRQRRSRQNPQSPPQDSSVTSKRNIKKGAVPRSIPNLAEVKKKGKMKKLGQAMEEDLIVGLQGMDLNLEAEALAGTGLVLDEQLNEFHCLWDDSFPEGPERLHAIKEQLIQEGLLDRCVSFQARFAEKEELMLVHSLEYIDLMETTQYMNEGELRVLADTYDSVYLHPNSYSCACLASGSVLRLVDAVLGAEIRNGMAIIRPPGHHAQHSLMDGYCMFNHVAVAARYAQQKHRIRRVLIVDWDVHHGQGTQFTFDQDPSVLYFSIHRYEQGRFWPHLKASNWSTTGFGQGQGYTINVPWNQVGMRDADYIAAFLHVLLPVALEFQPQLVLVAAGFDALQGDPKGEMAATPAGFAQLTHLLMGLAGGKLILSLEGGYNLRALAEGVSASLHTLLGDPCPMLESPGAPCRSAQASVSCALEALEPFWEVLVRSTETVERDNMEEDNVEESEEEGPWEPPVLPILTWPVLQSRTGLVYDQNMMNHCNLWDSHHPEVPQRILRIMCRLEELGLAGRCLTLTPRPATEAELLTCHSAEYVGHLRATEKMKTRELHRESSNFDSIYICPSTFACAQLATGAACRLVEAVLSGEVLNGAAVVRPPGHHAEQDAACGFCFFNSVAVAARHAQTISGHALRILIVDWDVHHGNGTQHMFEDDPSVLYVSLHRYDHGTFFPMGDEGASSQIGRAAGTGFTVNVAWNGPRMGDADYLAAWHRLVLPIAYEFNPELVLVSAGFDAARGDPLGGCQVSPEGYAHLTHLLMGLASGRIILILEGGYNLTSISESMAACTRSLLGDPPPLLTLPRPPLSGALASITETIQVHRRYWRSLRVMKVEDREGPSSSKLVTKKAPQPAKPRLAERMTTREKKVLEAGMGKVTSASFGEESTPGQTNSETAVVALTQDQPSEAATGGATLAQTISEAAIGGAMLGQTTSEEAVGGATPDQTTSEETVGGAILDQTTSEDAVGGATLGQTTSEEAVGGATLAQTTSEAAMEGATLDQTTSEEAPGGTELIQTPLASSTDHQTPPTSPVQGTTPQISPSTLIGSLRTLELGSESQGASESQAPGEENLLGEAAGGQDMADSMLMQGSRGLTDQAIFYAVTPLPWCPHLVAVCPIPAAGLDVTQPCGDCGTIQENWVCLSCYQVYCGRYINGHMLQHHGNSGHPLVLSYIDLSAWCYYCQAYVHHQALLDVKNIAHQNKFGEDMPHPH
The data set can be described thus: Inhibition of human recombinant HDAC6 using ZMAL (Z-(Ac)Lys-AMC) as fluorogenic substrate incubated for 120 mins by microplate reader assay.

For data set [3], the target named is T2, Histone deacetylase 1 (Homo sapiens, UniProt Q13547). The data set can be described thus: Inhibition of HDAC1 in human NB-4 cells assessed as increase in acetylation of histone H3 at 5 uM incubated for 30 hrs by western blot analysis. Type of data set: cell-based. In outline:
(§2)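 Whole lysates (35 μg) and acid-extracted histones (2 μg) run on SDS-PAGE and blotted for acetylated tubulin or acetyl-histone H3; GAPDH or H4 as loading controls.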

Data set [4] deals with T2, Histone deacetylase 1. The data set can be described thus: Inhibition of HDAC1 in human U87 cells assessed as increase in acetylation of histone H3 at 5 uM incubated for 30 hrs by western blot analysis. The format is cell-based. The essentials: as §2
Another data set deals with T3, Histone deacetylase 8 (Homo sapiens, UniProt Q9BY41).
T3 sequence (Q9BY41 whole entry): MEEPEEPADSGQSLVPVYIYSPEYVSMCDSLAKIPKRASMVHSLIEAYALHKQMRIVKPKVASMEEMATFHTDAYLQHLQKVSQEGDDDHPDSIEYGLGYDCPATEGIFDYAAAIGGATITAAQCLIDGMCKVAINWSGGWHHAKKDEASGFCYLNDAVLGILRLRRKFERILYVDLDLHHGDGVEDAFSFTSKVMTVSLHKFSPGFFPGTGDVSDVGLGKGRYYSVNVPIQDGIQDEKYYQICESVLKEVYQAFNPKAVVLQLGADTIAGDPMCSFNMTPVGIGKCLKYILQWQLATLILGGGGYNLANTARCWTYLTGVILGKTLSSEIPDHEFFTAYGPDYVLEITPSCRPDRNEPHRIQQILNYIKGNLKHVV
The data set is described as follows: Inhibition of human recombinant HDAC8 using FLUOR DE LYS fluorometric substrate pre-incubated for 15 mins and followed by substrate addition and measured after 60 mins by microplate reader assay. The essentials: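 Recombinant human HDAC8 at 0.45 U/reaction with 0.5% DMSO; DMSO-only enzyme served as control. Enzyme preincubated 15 min with compound, then Fluor de Lys substrate added (50 μM final) for 1 h at 30 °C. Quenched with 2 μM TSA in Developer II for a further 1 h at 30 °C. Fluorescence read at ex 370/em 450 nm. IC50 from nonlinear dose-response fit.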

A short description of data set [5]: Metabolic stability in human liver microsome assessed as apparent decay constant at 5 uM in presence of NADPH incubated up to 60 mins by HPLC analysis. The settings on record: microsomes, 1 h. The format is ADME. In outline: as §1
A further data set deals with Airway basal cell. The data set can be described thus: Inhibition of cell proliferation in IPF patient derived human Airway basal cell at 20 to 50 nM incubated for 14 days by MTT assay. The format is functional, cell-based. The settings on record: dose 20-50 nM, time 14.0 day. The essentials:
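IPF patient airway basal cell 3D organoid cultures (10⁴ cells in Matrigel, 1:1 BEGM/DMEM) treated 14 days at 1–50 nM, medium changed weekly. Proliferation read by colorimetric MTT on day 14. Mean ± SEM of triplicates, n=3; repeated-measures ANOVA/Friedman test. Reported IC50 is the mean of the count-based and MTT-based IC50s.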
In general terms: Formazan colour is commonly taken as a measure of viable cells.

In the next data set the test system is Heart. The data set can be described thus: Cardiotoxicity in Langendorff-perfused Sprague-Dawley rat heart assessed as effect on QRS interval time at 0.01 uM by ECG analysis (reference value: 15.2 +/-0.2 milliseconds). Type of data set: toxicity, tissue-based.

The structures appear in SMILES notation. Active and inactive are the calls of the source. No cut-off for these calls is given here.

T2 sequence (Q13547 whole entry): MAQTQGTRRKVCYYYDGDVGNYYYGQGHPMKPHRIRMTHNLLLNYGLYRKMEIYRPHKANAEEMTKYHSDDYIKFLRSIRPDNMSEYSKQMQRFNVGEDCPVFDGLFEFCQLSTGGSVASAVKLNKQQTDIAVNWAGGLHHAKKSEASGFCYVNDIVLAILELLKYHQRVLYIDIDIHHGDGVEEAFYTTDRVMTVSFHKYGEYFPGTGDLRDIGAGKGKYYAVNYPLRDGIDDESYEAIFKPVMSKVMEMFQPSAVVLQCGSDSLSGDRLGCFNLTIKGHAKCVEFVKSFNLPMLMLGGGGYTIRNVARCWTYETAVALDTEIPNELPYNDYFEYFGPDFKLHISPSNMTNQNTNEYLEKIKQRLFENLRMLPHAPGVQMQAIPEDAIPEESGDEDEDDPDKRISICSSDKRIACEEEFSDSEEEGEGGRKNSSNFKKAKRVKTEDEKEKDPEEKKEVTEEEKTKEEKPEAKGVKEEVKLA

The IC50 is the concentration needed to halve the response being measured. As for `CN1CCC2(CC1)c1ccccc1N(Cc1ccc(C(=O)NO)cc1)C2c1ccccc1F` (racemic), the inhibition result in the data set listed under Homo sapiens is “Dose-Dependent Effect”. The remaining at 5 µM in data set [1] turned out to be 100%. For the same compound, the values for the IC50 (in [2]; on Histone deacetylase 8) were 0.0285 µM and 3.49 µM, respectively. Also, the inhibition entry at Histone deacetylase 1 [3], on Histone deacetylase 1 [4] and in the data set on Airway basal cell was “Active” throughout. For the same compound, the K in [5] came out at 0.01297 min⁻¹.
On to `CC1(C)c2ccccc2N(Cc2ccc(C(=O)NO)cc2)C1c1cccnc1` (racemic), for which the inhibition result in the data set listed under Homo sapiens is “Dose-Dependent Effect”. For the same compound, in data set [1], the remaining at 5 µM was found to be 100%. Besides, the figures for the IC50 (in data set [2]; at Histone deacetylase 8) were 0.0419 µM and 2.17 µM, respectively. The inhibition result at Histone deacetylase 1 [3] and on Histone deacetylase 1 [4] was “inactive” each time. Besides, the Time in the data set on Heart is 15.6 ms. Besides, in data set [5], the K is 0.01357 min⁻¹. Further, the inhibition entry with Airway basal cell was “Active”.
